Tests used:
[1] = Relaxivity measurement of contrast agents; assay type: physicochemical; settings: 1.5 T, in water, 37 °C
[2] = tested on: PC3 prostate tumor xenografts; experiment: In vivo MRI of PC3 tumor-bearing mice; parameters: species or system mouse; settings: T1-weighted 3D FLASH, 0.1 mmol/kg i.v., imaged at 10, 20 and 30 min, n = 5
How it was run: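 Male athymic nude mice carried subcutaneous PC3 xenografts (100 µL of 4×10^7 cells/mL in Matrigel) and were imaged at 5–8 mm tumor diameter on a 1.0 T scanner. Agents in saline were given i.v. at 0.1 mmol/kg Gd3+, with a gadoteridol control. Images were taken pre-contrast and every 10 min to 30 min by axial T1 spin echo (TR 500 ms, TE 8.144 ms) and coronal 3D FLASH (TR 17.362 ms, TE 6 ms, 15°). CNR was the tumor/muscle ROI signal […] normalised to noise.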

| Structure (SMILES) | r1 relaxivity [1] [mM⁻¹ s⁻¹] | Time of peak CNR in PC3 tumors [2] [min] |
| --- | --- | --- |
| CC(O)CN1CCN(CC(=O)[O-])CCN(CC(=O)[O-])CCN(CC(=O)[O-])CC1.[Gd+3] (stereo not drawn) [Gd(HP-DO3A), gadoteridol] | 2.9 | 10 |
| O=C([O-])CN1CCN(CC(=O)[O-])CCN(CC(=O)O)CCN(CC(=O)[O-])CC1.[Gd+3] [Gd-DOTA] | 2.9 |  |
